In ChEMBL document CHEMBL1153925, “Synthesis, characterization and biological activity of ring-substituted 6-benzylamino-9-tetrahydropyran-2-yl and 9-tetrahydrofuran-2-ylpurine derivatives” (Bioorg Med Chem, 2009):

How the values were obtained:
BJ = test: Cytotoxicity against human BJ cells after 72 hrs by MTT assay; assay type: ADME, cell-based
Nicotiana tabacum [1] = test: Cytokinin activity in tobacco callus assessed as stimulation of callus growth at 10 uM relative to 6-benzylaminopurine; assay type: functional
Method in brief: (§1)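 Compounds dissolved in DMSO, diluted with water to 5 × 10^-2 M stock, then diluted in medium to 10^-8 to 10^-4 M. Final DMSO ≤0.2%; solvent control 0.2% DMSO. Readout was cytokinin-dependent tobacco callus growth. Activity is expressed relative to 10^-6 M BAP (=100%) at each compound's optimal concentration. Five replicates per concentration; whole test run at least twice.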

Amaranthus = test: Cytokinin activity in cotyledons assessed as dark induction of betacyanin synthesis at 100 uM relative to 6-benzylaminopurine; assay type: functional
Triticum aestivum = test: Cytokinin activity in wheat leaf assessed as stimulation of retention of chlorophyll in excised leaves at 0.1 mM relative to 6-benzylaminopurine; assay type: functional
K562 = test: Cytotoxicity against human K562 cells after 72 hrs by Calcein AM assay; assay type: ADME, cell-based; details: K562, 72 h
MCF7 = test: Cytotoxicity against human MCF7 cells after 72 hrs by Calcein AM assay; assay type: ADME, cell-based; details: MCF7, 72 h
Nicotiana tabacum [2] = test: Cytokinin activity in tobacco callus assessed as stimulation of callus growth at 1 uM relative to 6-benzylaminopurine; assay type: functional
Nicotiana tabacum [3] = test: Cytokinin activity in tobacco callus assessed as stimulation of callus growth at 100 uM relative to 6-benzylaminopurine; assay type: functional; method in brief: as §1

`Oc1ccc(CNc2ncnc3c2ncn3C2CCCO2)cc1` (stereo not drawn) gave an IC50 (BJ) of over 100 µM, an Activity (Nicotiana tabacum [1]) of 19% and an Activity (Amaranthus) of 10%. For the same molecule, the Activity (Triticum aestivum) was 8%, the IC50 (K562) was over 100 µM and the IC50 (MCF7) was over 100 µM.
Work on `COc1ccc(CNc2ncnc3c2ncn3C2CCCO2)c(OC)c1` (stereo not drawn) yielded an IC50 (BJ) of over 100 µM, an Activity (Nicotiana tabacum [2]) of 3% and an Activity (Amaranthus) of 14%. It also gave an Activity (Triticum aestivum) of 18%, an IC50 (K562) of over 100 µM and an IC50 (MCF7) of over 100 µM.
Work on `COc1cccc(CNc2ncnc3c2ncn3C2CCCCO2)c1` (stereo not drawn) yielded an IC50 (BJ) of over 100 µM, an Activity (Nicotiana tabacum [2]) of 90% and an Activity (Amaranthus) of 76%. For the same molecule, the Activity (Triticum aestivum) was 72%, the IC50 (K562) was 61 µM and the IC50 (MCF7) was 97 µM.
Molecule `COc1ccc(CNc2ncnc3c2ncn3C2CCCO2)c(OC)c1OC` (stereo not drawn) has an IC50 (BJ) of over 100 µM, an Activity (Nicotiana tabacum [3]) of 7% and an Activity (Amaranthus) of 15%. For the same molecule, the Activity (Triticum aestivum) was 9%, the IC50 (K562) was over 100 µM and the IC50 (MCF7) was over 100 µM.
Molecule `COc1ccc(CNc2ncnc3c2ncn3C2CCCO2)cc1OC` (stereo not drawn) has an IC50 (BJ) of over 100 µM, an Activity (Nicotiana tabacum [2]) of 3% and an Activity (Amaranthus) of 5%. For the same molecule, the Activity (Triticum aestivum) was 7%, the IC50 (K562) was over 100 µM and the IC50 (MCF7) was over 100 µM.
`Oc1ccccc1CNc1ncnc2c1ncn2C1CCCO1` (stereo not drawn) was tested, and the IC50 (BJ) was over 100 µM, the Activity (Nicotiana tabacum [3]) was 58% and the Activity (Amaranthus) was 41%. It also gave an Activity (Triticum aestivum) of 25%, an IC50 (K562) of over 100 µM and an IC50 (MCF7) of over 100 µM.
With `COc1ccccc1CNc1ncnc2c1ncn2C1CCCCO1` (stereo not drawn) the IC50 (BJ) was over 100 µM, the Activity (Nicotiana tabacum [2]) was 93% and the Activity (Amaranthus) was 84%. The Activity (Triticum aestivum) was 104%, the IC50 (K562) was 97 µM and the IC50 (MCF7) was over 100 µM.
In the case of `COc1ccc(CNc2ncnc3c2ncn3C2CCCCO2)cc1` (stereo not drawn), the IC50 (BJ) is reported as over 100 µM, the Activity (Nicotiana tabacum [2]) is reported as 10% and the Activity (Amaranthus) is reported as 18%. The IC50 (K562) was over 100 µM and the IC50 (MCF7) was over 100 µM.
In the case of `COc1ccc(CNc2ncnc3c2ncn3C2CCCCO2)c(OC)c1OC` (stereo not drawn), the IC50 (BJ) is reported as over 37.5 µM, the Activity (Amaranthus) is reported as 4% and the Activity (Triticum aestivum) is reported as 7%. The IC50 (K562) was over 37.5 µM and the IC50 (MCF7) was over 37.5 µM.
In the case of `COc1cc(CNc2ncnc3c2ncn3C2CCCO2)cc(OC)c1OC` (stereo not drawn), the IC50 (BJ) is reported as over 100 µM, the Activity (Nicotiana tabacum [3]) is reported as 4% and the Activity (Amaranthus) is reported as 17%. For the same molecule, the Activity (Triticum aestivum) was 10%, the IC50 (K562) was over 100 µM and the IC50 (MCF7) was over 100 µM.
In the case of `COc1cccc(OC)c1CNc1ncnc2c1ncn2C1CCCCO1` (stereo not drawn), the IC50 (BJ) is reported as over 100 µM, the Activity (Nicotiana tabacum [3]) is reported as 57% and the Activity (Amaranthus) is reported as 13%. For the same molecule, the Activity (Triticum aestivum) was 14%, the IC50 (K562) was 10.3 µM and the IC50 (MCF7) was over 100 µM.
`COc1cc(OC)c(OC)cc1CNc1ncnc2c1ncn2C1CCCCO1` (stereo not drawn) was tested, and the IC50 (BJ) was over 100 µM, the Activity (Nicotiana tabacum [3]) was 11% and the Activity (Amaranthus) was 3%. It also gave an IC50 (K562) of over 100 µM and an IC50 (MCF7) of over 100 µM.
`COc1ccccc1CNc1ncnc2c1ncn2C1CCCO1` (stereo not drawn) gave an IC50 (BJ) of over 100 µM, an Activity (Nicotiana tabacum [1]) of 91% and an Activity (Amaranthus) of 107%. It also gave an Activity (Triticum aestivum) of 72%, an IC50 (K562) of over 100 µM and an IC50 (MCF7) of over 100 µM.
For `COc1ccc(CNc2ncnc3c2ncn3C2CCCCO2)c(OC)c1` (stereo not drawn), the IC50 (BJ) was over 25 µM, the Activity (Amaranthus) was 9% and the Activity (Triticum aestivum) was 25%. For the same molecule, the IC50 (K562) was over 25 µM and the IC50 (MCF7) was over 25 µM.
With `COc1cc(CNc2ncnc3c2ncn3C2CCCCO2)cc(OC)c1OC` (stereo not drawn) the IC50 (BJ) was over 100 µM, the Activity (Nicotiana tabacum [3]) was 17% and the Activity (Amaranthus) was 19%. It also gave an Activity (Triticum aestivum) of 7%, an IC50 (K562) of over 100 µM and an IC50 (MCF7) of over 100 µM.
For `c1ccc(CNc2ncnc3c2ncn3C2CCCCO2)cc1` (stereo not drawn), the IC50 (BJ) was over 100 µM, the Activity (Nicotiana tabacum [2]) was 102% and the Activity (Amaranthus) was 114%. It also gave an Activity (Triticum aestivum) of 104%, an IC50 (K562) of over 100 µM and an IC50 (MCF7) of over 100 µM.
Molecule `Oc1ccccc1CNc1ncnc2c1ncn2C1CCCCO1` (stereo not drawn) has an IC50 (BJ) of over 100 µM, an Activity (Nicotiana tabacum [1]) of 37% and an Activity (Amaranthus) of 46%. The Activity (Triticum aestivum) was 31%, the IC50 (K562) was over 100 µM and the IC50 (MCF7) was over 100 µM.
